From ChEMBL document CHEMBL3875141, “2,4,5-Trisubstituted thiazole derivatives as HIV-1 NNRTIs effective on both wild-type and mutant HIV-1 reverse transcriptase: Optimization of the substitution of positions 4 and 5” (Eur J Med Chem, 2016)

Key:
[1] = test system: Human immunodeficiency virus 1; assay: Antiviral activity against wild-type HIV-1 NL4-3 harboring vesicular stomatitis virus glycoprotein infected in HEK293T cells pretreated with cells for 15 mins followed by viral infection measured after 48 hrs by luciferase reporter gene assay; format: functional, cell-based; settings: Human immunodeficiency virus 1, NL4-3, HEK-293T
Method in brief: (§1)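 VSV-G-pseudotyped HIV-1 (wild-type or RT mutant) produced by co-transfection of HEK293T cells (calcium phosphate), supernatant harvested 48 h, 0.22 µm filtered, normalised by p24 ELISA to 0.2 ng p24/mL.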

[2] = Cytotoxicity against HEK293T cells at 10 uM after 48 hrs by cell proliferation assay; format: toxicity, cell-based; settings: human, hek-293t
Method in brief: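 HEK 293T cells seeded at 1×10^4 cells/well, treated next day with serially diluted compounds and cultured 48 h; viability read with a cell proliferation assay kit per manufacturer's instructions. Footnote reports testing at a final concentration of 10 μM.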

[3] = test system: Human immunodeficiency virus 1; assay: Ratio of IC50 for HIV-1 NL4-3 harboring RT-K103N/V108I double mutant infected in HEK293T cells co-expressing vesicular stomatitis virus glycoprotein to IC50 for wild-type HIV-1 NL4-3 infected in HEK293T cells co-expressing vesicular stomatitis virus glycoprotein; format: functional, HEK-293T
Method in brief: (§2)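 Fold change: mean IC50 against each RT-mutant VSV-G-pseudotyped virus divided by IC50 against wild-type pseudovirus. Both values come from the same HEK293T assay: 0.2 ng p24/mL inoculum, compound added 15 min before infection, luciferase read-out at 48 h.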

[4] = test system: Human immunodeficiency virus 1; assay: Ratio of IC50 for HIV-1 NL4-3 harboring RT-K103N/G190A double mutant infected in HEK293T cells co-expressing vesicular stomatitis virus glycoprotein to IC50 for wild-type HIV-1 NL4-3 infected in HEK293T cells co-expressing vesicular stomatitis virus glycoprotein; format: functional, HEK-293T; method in brief: as §2
[5] = test system: Human immunodeficiency virus 1; assay: Antiviral activity against HIV-1 NL4-3 harboring RT-K103N/Y181C double mutant infected in HEK293T cells coexpressing vesicular stomatitis virus glycoprotein pretreated with cells for 15 mins followed by viral infection measured after 48 hrs by luciferase reporter gene assay; format: functional, cell-based; settings: hek-293t; method in brief: as §1
[6] = test system: Human immunodeficiency virus 1; assay: Ratio of IC50 for HIV-1 NL4-3 harboring RT-K103N/Y188L double mutant infected in HEK293T cells co-expressing vesicular stomatitis virus glycoprotein to IC50 for wild-type HIV-1 NL4-3 infected in HEK293T cells co-expressing vesicular stomatitis virus glycoprotein; format: functional, HEK-293T; method in brief: as §2
[7] = test system: Human immunodeficiency virus 1; assay: Antiviral activity against HIV-1 NL4-3 harboring RT-Y181C mutant infected in HEK293T cells coexpressing vesicular stomatitis virus glycoprotein pretreated with cells for 15 mins followed by viral infection measured after 48 hrs by luciferase reporter gene assay; format: functional, cell-based; settings: hek-293t; method in brief: as §1
[8] = test system: Human immunodeficiency virus 1; assay: Antiviral activity against HIV-1 NL4-3 harboring RT-K103N/V108I double mutant infected in HEK293T cells coexpressing vesicular stomatitis virus glycoprotein pretreated with cells for 15 mins followed by viral infection measured after 48 hrs by luciferase reporter gene assay; format: functional, cell-based; settings: hek-293t; method in brief: as §1
[9] = test system: Human immunodeficiency virus 1; assay: Antiviral activity against HIV-1 NL4-3 harboring RT-K103N mutant infected in HEK293T cells coexpressing vesicular stomatitis virus glycoprotein pretreated with cells for 15 mins followed by viral infection measured after 48 hrs by luciferase reporter gene assay; format: functional, cell-based; settings: hek-293t; method in brief: as §1
[10] = test system: Human immunodeficiency virus 1; assay: Antiviral activity against HIV-1 NL4-3 harboring RT-L100I/K103N double mutant infected in HEK293T cells coexpressing vesicular stomatitis virus glycoprotein pretreated with cells for 15 mins followed by viral infection measured after 48 hrs by luciferase reporter gene assay; format: functional, cell-based; settings: hek-293t; method in brief: as §1
[11] = test system: Human immunodeficiency virus 1; assay: Ratio of IC50 for HIV-1 NL4-3 harboring RT-K103N/Y181C double mutant infected in HEK293T cells co-expressing vesicular stomatitis virus glycoprotein to IC50 for wild-type HIV-1 NL4-3 infected in HEK293T cells co-expressing vesicular stomatitis virus glycoprotein; format: functional, HEK-293T; method in brief: as §2
[12] = test system: Human immunodeficiency virus 1; assay: Antiviral activity against HIV-1 NL4-3 harboring RT-Y188L mutant infected in HEK293T cells coexpressing vesicular stomatitis virus glycoprotein pretreated with cells for 15 mins followed by viral infection measured after 48 hrs by luciferase reporter gene assay; format: functional, cell-based; settings: hek-293t; method in brief: as §1
[13] = test system: Human immunodeficiency virus 1; assay: Antiviral activity against HIV-1 NL4-3 harboring RT-K103N/Y188L double mutant infected in HEK293T cells coexpressing vesicular stomatitis virus glycoprotein pretreated with cells for 15 mins followed by viral infection measured after 48 hrs by luciferase reporter gene assay; format: functional, cell-based; settings: hek-293t; method in brief: as §1
[14] = test system: Human immunodeficiency virus 1; assay: Ratio of IC50 for HIV-1 NL4-3 harboring RT-L100I/K103N double mutant infected in HEK293T cells co-expressing vesicular stomatitis virus glycoprotein to IC50 for wild-type HIV-1 NL4-3 infected in HEK293T cells co-expressing vesicular stomatitis virus glycoprotein; format: functional, HEK-293T; method in brief: as §2
[15] = test system: Human immunodeficiency virus 1; assay: Ratio of IC50 for HIV-1 NL4-3 harboring RT-Y188L mutant infected in HEK293T cells co-expressing vesicular stomatitis virus glycoprotein to IC50 for wild-type HIV-1 NL4-3 infected in HEK293T cells co-expressing vesicular stomatitis virus glycoprotein; format: functional, HEK-293T; method in brief: as §2
[16] = test system: Human immunodeficiency virus 1; assay: Antiviral activity against HIV-1 NL4-3 harboring RT-K103N/G190A double mutant infected in HEK293T cells coexpressing vesicular stomatitis virus glycoprotein pretreated with cells for 15 mins followed by viral infection measured after 48 hrs by luciferase reporter gene assay; format: functional, cell-based; settings: hek-293t; method in brief: as §1
[17] = test system: Human immunodeficiency virus 1; assay: Ratio of IC50 for HIV-1 NL4-3 harboring RT-Y181C mutant infected in HEK293T cells co-expressing vesicular stomatitis virus glycoprotein to IC50 for wild-type HIV-1 NL4-3 infected in HEK293T cells co-expressing vesicular stomatitis virus glycoprotein; format: functional, HEK-293T; method in brief: as §2
[18] = test system: Human immunodeficiency virus 1; assay: Ratio of IC50 for HIV-1 NL4-3 harboring RT-K103N/P225H double mutant infected in HEK293T cells co-expressing vesicular stomatitis virus glycoprotein to IC50 for wild-type HIV-1 NL4-3 infected in HEK293T cells co-expressing vesicular stomatitis virus glycoprotein; format: functional, HEK-293T; method in brief: as §2
[19] = test system: Human immunodeficiency virus 1; assay: Antiviral activity against HIV-1 NL4-3 harboring RT-K103N/P225H double mutant infected in HEK293T cells coexpressing vesicular stomatitis virus glycoprotein pretreated with cells for 15 mins followed by viral infection measured after 48 hrs by luciferase reporter gene assay; format: functional, cell-based; settings: hek-293t; method in brief: as §1
[20] = test system: Human immunodeficiency virus 1; assay: Ratio of IC50 for HIV-1 NL4-3 harboring RT-K103N mutant infected in HEK293T cells co-expressing vesicular stomatitis virus glycoprotein to IC50 for wild-type HIV-1 NL4-3 infected in HEK293T cells co-expressing vesicular stomatitis virus glycoprotein; format: functional, HEK-293T
[21] = Inhibition of wild-type HIV-1 reverse transcriptase RNA-dependent DNA polymerase activity assessed as reduction in digoxigenin-11-dUTP incorporation using poly(rA)/oligo(dT) as template/primer incubated for 1 hr; set-up: species or system Human immunodeficiency virus 1

| SMILES | IC50 [1] [nM] | Activity [2] | Ratio IC50 [3] | Ratio IC50 [4] | IC50 [5] [nM] | Ratio IC50 [6] | IC50 [7] [nM] | IC50 [8] [nM] | IC50 [9] [nM] | IC50 [10] [nM] | Ratio IC50 [11] | IC50 [12] [nM] | IC50 [13] [nM] | Ratio IC50 [14] | Ratio IC50 [15] | IC50 [16] [nM] | Ratio IC50 [17] | Ratio IC50 [18] | IC50 [19] [nM] | Ratio IC50 [20] | further results |
| --- | --- | --- | --- | --- | --- | --- | --- | --- | --- | --- | --- | --- | --- | --- | --- | --- | --- | --- | --- | --- | --- |
| Clc1ccc(-c2nc(NCc3ccc4c(c3)CCO4)sc2Cc2c(Cl)cccc2Cl)c(Cl)c1 | 71 | Non-Toxic | – | – | – | – | – | – | – | – | – | – | – | – | – | – | – | – | – | – | – |
| COc1ccccc1Cc1sc(NCc2ccc3c(c2)CCO3)nc1-c1ccc(F)cc1F | 44.7 to 45 | Non-Toxic | 17 | 11 | 450 | >223.7 | 130 | 760 | 290 | 870 | 10.1 | > 10000 | > 10000 | 19.5 | >223.7 | 490 | 2.9 | 23.5 | 1050 | 6.5 | – |
| COc1cccc(Cc2sc(NCc3ccc4c(c3)CCO4)nc2-c2ccccc2)c1 | 136 | Non-Toxic | – | – | – | – | – | – | – | – | – | – | – | – | – | – | – | – | – | – | – |
| COc1ccccc1Cc1sc(NCc2ccc3c(c2)CCO3)nc1-c1ccccc1 | 72 | Non-Toxic | 21.3 | 8.1 | 9560 | >223.7 | 512 | 1530 | 880 | 5310 | 132.8 | > 10000 | > 10000 | 73.8 | >223.7 | 580 | 8.8 | 69.2 | 4980 | 12.2 | – |
| COc1ccc(Cc2sc(NCc3ccc4c(c3)CCO4)nc2-c2ccccc2)cc1 | > 10000 | Non-Toxic | – | – | – | – | – | – | – | – | – | – | – | – | – | – | – | – | – | – | – |
| Clc1ccc(Cc2sc(NCc3ccc4c(c3)CCO4)nc2-c2ccccc2)cc1 | > 10000 | Non-Toxic | – | – | – | – | – | – | – | – | – | – | – | – | – | – | – | – | – | – | – |
| c1ccc(Cc2sc(NCc3ccc4c(c3)CCO4)nc2-c2ccccc2)cc1 | 239 | Non-Toxic | – | – | – | – | – | – | – | – | – | – | – | – | – | – | – | – | – | – | – |
| Clc1cccc(Cl)c1Cc1sc(NCc2ccc3c(c2)CCO3)nc1-c1ccccc1 | 61.8 to 62 | Non-Toxic | 48.5 | 9.1 | > 10000 | >161.8 | 390 | 3000 | 1530 | 5050 | >161.8 | > 10000 | > 10000 | 81.7 | >161.8 | 560 | 6.3 | >161.8 | > 10000 | 24.8 | – |
| Fc1cc(F)cc(Cc2sc(NCc3ccc4c(c3)CCO4)nc2-c2ccccc2)c1 | 37 to 37.2 | Non-Toxic | 279.6 | 53.8 | > 10000 | >268.8 | 5560 | 10400 | 1410 | 1170 | >268.8 | > 10000 | > 10000 | 31.5 | >268.8 | 2000 | 149.5 | 135.2 | 5030 | 37.9 | – |
| Fc1ccc(Cc2sc(NCc3ccc4c(c3)CCO4)nc2-c2ccccc2)cc1 | 5670 | Non-Toxic | – | – | – | – | – | – | – | – | – | – | – | – | – | – | – | – | – | – | – |
| O=C1Nc2ccc(Cl)cc2[C@@](C#CC2CC2)(C(F)(F)F)O1 [EFAVIRENZ] | 1.04 | – | – | – | 58.7 | – | – | – | – | 2490 | – | – | 13800 | – | – | – | – | – | – | – | – |
| Cc1ccnc2c1NC(=O)c1cccnc1N2C1CC1 [NEVIRAPINE] | – | – | 90 | >322 | > 10000 | >322 | – | – | – | 5000 | >322 | > 10000 | > 10000 | 161 | >322 | > 10000 | 2152 | 177 | – | 519 | IC50 [21]: 2100 nM |
